Data published in ChEMBL document CHEMBL3853338 (Bioorg Med Chem Lett, 2016).
The source made the active and inactive calls. The rule behind the calls is not given here.

Experiments:
[1] = AUC in Sprague-Dawley rat plasma at 10 mg/kg, iv after 30 to 180 mins by LC-MS/MS analysis; assay type: ADME, organism-based; conditions: in vivo
Method in brief: (§1)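 Healthy male Sprague Dawley rats, n = 3 per time point, given 10 mg/kg IV; brain and plasma sampled at 30, 90 and 180 min post dose; drug levels by LC–MS/MS (plasma ng/ml, brain ng/g). AUC summed from straight-line segments joining the three time points.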

[2] = Fraction unbound in mouse brain assessed as compound level in insoluble tissue fraction at 10 uM after 1 hr by LC-MS/MS analysis; assay type: ADME, tissue-based; conditions: in the assay text read “soluble supernatant fraction” for “insoluble tissue fraction”
Method in brief: (§2)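 Compound at 10 µM incubated 1 h at 37 °C with homogenized mouse brain tissue in HBSS (1% final DMSO); after centrifugation, percent of compound in insoluble tissue fraction and soluble supernatant determined by LC–MS/MS.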

[3] = Drug level in Sprague-Dawley rat brain at 10 mg/kg, iv after 90 mins by LC-MS/MS analysis; assay type: ADME, organism-based; conditions: read-out: Drug uptake; method in brief: as §1
[4] = Drug level in mouse brain assessed as compound level in soluble tissue fraction at 10 uM after 1 hr by LC-MS/MS analysis; assay type: ADME, tissue-based; method in brief: as §2
[5] = Plasma concentration in Sprague-Dawley rat plasma at 10 mg/kg, iv after 180 mins by LC-MS/MS analysis; assay type: ADME, organism-based; method in brief: as §1
[6] = Cytotoxicity against human U87MG cells assessed as inhibition of cell growth at 100 uM after 72 hrs by MTS assay; assay type: functional, U-87MG ATCC; conditions: U-87 MG, read-out: GI
Method in brief: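 U87 MG cells exposed to 100 µM compound for 72 h; growth read by MTS CellTiter 96 assay; treated-cell mean growth (n = 3) divided by vehicle-treated growth (n = 3, set to 100%); SD of three replicates.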

[7] = Drug level in rat brain at 106 umol/kg, iv measured 3 hrs post dose by LC-MS/MS analysis; assay type: ADME, organism-based; conditions: in vivo
Method in brief: (§3)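 Rats (n = 1 per compound per dose) dosed IV at 10, 20 and 40 mg/kg; brain collected 3 h post dose; brain drug concentration and O6-MedG (peak area) measured by LC–MS/MS.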

[8] = tested on: U-87MG ATCC; experiment: Induction of DNA alkylation in human U87MG cells assessed as increase in O6-MedG formation at 10 to 100 uM after 3 hrs by LC-MS/MS analysis; assay type: cell-based
Method in brief: (§4)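 U87 MG cells incubated with 10 or 100 µM for 3 h at 37 °C, washed, lysed; genomic DNA isopropanol-extracted, hydrolysed 30 min at 37 °C with nuclease P1 and alkaline phosphatase (ammonium acetate/ZnCl2, pH 5.3); [H]O6-MedG internal standard added; O6-MedG peak area by LC–MS/MS.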

[9] = Plasma concentration in Sprague-Dawley rat plasma at 10 mg/kg, iv after 30 mins by LC-MS/MS analysis; assay type: ADME, organism-based; method in brief: as §1
[10] = Plasma concentration in Sprague-Dawley rat plasma at 10 mg/kg, iv after 90 mins by LC-MS/MS analysis; assay type: ADME, organism-based; method in brief: as §1
[11] = Drug level in Sprague-Dawley rat brain at 10 mg/kg, iv after 30 mins by LC-MS/MS analysis; assay type: ADME, organism-based; conditions: read-out: Drug uptake; method in brief: as §1
[12] = AUC in Sprague-Dawley rat brain at 10 mg/kg, iv after 30 to 180 mins by LC-MS/MS analysis; assay type: ADME, organism-based; method in brief: as §1
[13] = Ratio of AUC in brain to plasma of Sprague-Dawley rat at 10 mg/kg, iv after 30 to 180 mins by LC-MS/MS analysis; assay type: ADME, organism-based; conditions: read-out: Ratio AUC
Method in brief: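 Male Sprague Dawley rats (n = 3 per time point) dosed IV at 10 mg/kg; brain and plasma taken 30, 90, 180 min after dosing and assayed by LC–MS/MS; three-point linear-segment AUCs computed; ratio = AUCbrain divided by AUCplasma.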

[14] = Drug level in Sprague-Dawley rat brain at 10 mg/kg, iv after 180 mins by LC-MS/MS analysis; assay type: ADME, organism-based; conditions: read-out: Drug uptake; method in brief: as §1
[15] = Ratio of temozolomide AUC to compound AUC for drug level in brain of Sprague-Dawley rat; assay type: ADME; conditions: in vivo
[16] = tested on: U-87MG ATCC; experiment: Induction of DNA alkylation in human U87MG cells assessed as increase in O6-MedG formation at 10 uM after 3 hrs by LC-MS/MS analysis; assay type: cell-based; method in brief: as §4
[17] = tested on: U-87MG ATCC; experiment: Antitumor activity against human U87MG cells orthotopically xenografted in Harlan nude mouse brain assessed as induction of slow tumor growth at 50 umol/kg, iv administered once daily for 5 days; assay type: functional, organism-based
Method in brief: (§5)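 Orthotopic model: one million luciferase-expressing U87 MG cells surgically implanted into brains of female Harlan nude mice; dosing from day 26 (mean tumor 10.1 mm3), IV in 50% PEG400, once daily ×5; vehicle group dosed IV. Tumor volume by MRI, body weight and mortality tracked; survival followed to day 63, log-rank Mantel–Cox test.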

[18] = Ratio of AUC in human brain to plasma by reversed-phase HPLC analysis
[19] = Ratio of AUC in brain to plasma of Sprague-Dawley rat administered as single dose
[20] = tested on: U-87MG ATCC; experiment: Induction of DNA alkylation in human U87MG cells assessed as increase in N7-MedG formation after 3 hrs by LC-MS/MS analysis; assay type: cell-based
[21] = tested on: U-87MG ATCC; experiment: Antitumor activity against human U87MG cells orthotopically xenografted in Harlan nude mouse brain assessed as increase in mouse survival at 50 umol/kg, iv administered once daily for 5 days; assay type: functional, organism-based; method in brief: as §5
[22] = tested on: Rattus norvegicus; experiment: Increase in O6-MedG formation in rat brain at 51.5 to 206 umol/kg, iv measured 3 hrs post dose by LC-MS/MS analysis; assay type: functional, organism-based; method in brief: as §3
[23] = Drug level in rat brain at 103 umol/kg, iv measured 3 hrs post dose by LC-MS/MS analysis; assay type: ADME, organism-based; conditions: in vivo; method in brief: as §3

| Compound | AUC [1] | fraction unbound at 1 h, 10 µM [2] | concentration at 1.5 h [3] | Drug uptake [4] | concentration at 3 h [5] | Activity [8] | concentration at 0.5 h [9] | concentration at 1.5 h [10] | concentration at 0.5 h [11] | AUC [12] | Kp [13] | concentration at 3 h [14] | Ratio AUC [15] | further results |
| --- | --- | --- | --- | --- | --- | --- | --- | --- | --- | --- | --- | --- | --- | --- |
| Cc1ccc2c(c1)c1c(n2C)CN(C(=O)c2ncn3c(=O)n(C)nnc23)CC1 | 650 ng·h/g | 0.02 | 945 ng/g | 2% | 119 ng/mL | Active | 483 ng/mL | 256 ng/mL | 2020 ng/g | 2470 ng·h/mL | 3.79 | 372 ng/g | 2.3 | inhibition of growth at 100 µM [6]: 27.3%; Drug uptake [7]: Active |
| Cc1ccc2[nH]c3c(c2c1)CN(CCNC(=O)c1ncn2c(=O)n(C)nnc12)CC3 | 998 ng·h/g | – | 142 ng/g | – | 99.2 ng/mL | Active | 1090 ng/mL | 302 ng/mL | 1100 ng/g | 750 ng·h/mL | 0.75 | 32.7 ng/g | 7.5 | – |
| NC(=O)c1[nH]cnc1N | – | 0.48 | – | 48% | – | – | – | – | – | – | – | – | – | – |
| Cn1nnc2c(C(=O)N3CCc4c(n(C5CC5)c5c(Cl)cc(Cl)cc45)C3)ncn2c1=O | 1070 ng·h/g | 0.03 | 4830 ng/g | 3% | 347 ng/mL | – | 531 ng/mL | 438 ng/mL | 4950 ng/g | 11200 ng·h/mL | 10.4 | 3570 ng/g | 0.5 | Activity [16]: Active |
| Cc1ccc2c(c1)c1c(n2C)CN(C(=O)c2nc[nH]c2N)CC1 | – | 0.01 | – | 1% | – | – | – | – | – | – | – | – | – | – |
| CN1CCc2c(n(CCNC(=O)c3nc[nH]c3N)c3ccc(Cl)cc23)C1 | – | 0.07 | – | 7% | – | – | – | – | – | – | – | – | – | – |
| Cn1nnc2c(C(N)=O)ncn2c1=O [TEMOZOLOMIDE] | – | 0.5 | 2300 ng/g | 50% | 3100 ng/mL | Dose-dependent effect | 12800 ng/mL | 6480 ng/mL | 4210 ng/g | – | 0.34 | 912 ng/g | – | Activity [17]: Active; Kp [18]: 20; Kp [19]: 35; Activity [20]: Active; Activity [21]: Active; Activity [22]: Active; Drug uptake [23]: Active |
| Cc1ccc2c(c1)c1c(n2C)CCN(CCNC(=O)c2ncn3c(=O)n(C)nnc23)C1 | 4890 ng·h/g | – | 1700 ng/g | – | 539 ng/mL | Active | 3630 ng/mL | 2140 ng/mL | 3150 ng/g | 4010 ng·h/mL | 0.82 | 401 ng/g | 1.4 | – |
| CN1CCc2c(n(CCNC(=O)c3ncn4c(=O)n(C)nnc34)c3ccc(Cl)cc23)C1 | 386 ng·h/g | 0.11 | 162 ng/g | 11% | 43.7 ng/mL | – | 399 ng/mL | 123 ng/mL | 574 ng/g | 525 ng·h/mL | 1.36 | 47.5 ng/g | 10.8 | – |
| Nc1[nH]cnc1C(=O)N1CCc2c(n(C3CC3)c3c(Cl)cc(Cl)cc23)C1 | – | 0.01 | – | 1% | – | – | – | – | – | – | – | – | – | – |
| Cc1ccc2c(c1)c1c(n2CCNC(=O)c2ncn3c(=O)n(C)nnc23)CCN(C)C1 | 959 ng·h/g | – | 243 ng/g | – | 67.1 ng/mL | Active | 850 ng/mL | 387 ng/mL | 517 ng/g | 638 ng·h/mL | 0.67 | 101 ng/g | 8.9 | – |
